High-throughput results (PubChem)
HCT116 bCat-KO: beta-catenin-lacking colon tumor cell growth suppression; 140,000 tested, 1.5% active; AID 818; HCT116 beta-catenin knockout viability, CellTiter-Glo, 60 h; active compounds read low; viability, % at 10 µM;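 active means viability at or under a set limit, the compound median less 4 SD, cut at about 6% in these data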
HUVEC prolif 384: human endothelial cell proliferation inhibition. HUVEC proliferation, CellTiter-Glo luminescence, 72 h; active compounds read low. viability, % at 10 µM (by protocol). 86,000 tested, 1.1% active;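 active means viability at or below 30%; inactive means viability above 30%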
PTEN del growth: suppresses growth of cells with PTEN deletion | HCT116 PTEN-null viability, CellTiter-Glo, 60 h; active compounds read low | viability, % at 10 µM | 140,000 tested, 1.2% active | AID 827;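 active means viability at or below a set limit, 4 SD under the median of all tested compounds, cut at about 3.7% in these data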;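 further: PTEN knockout HCT116 line with beta catenin targeted HCT116 as companion control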
Fibroblast inh: blocks proliferation of human lung fibroblasts; AID 719; 85,000 tested, 1.1% active; LL 47 human lung fibroblast viability, ATP luminescence; active compounds read low; viability, % at 10 µM;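 active means viability at or below 50% in the single dose screen; inactive means viability above 50%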;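 further: compound exposure lasted 72 h before the ATP readout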
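Signal: luminescent ATP detection, CellTiter-Glo; assay system: LL 47 human lung fibroblasts; input: 1,150 cells/well; incubation: overnight cell rest, 72 h compound treatment at 37 °C; measure: % viability versus median cells-only luminescence; medium: IMEM growth medium with 15% fetal bovine serum; dosing: compound addition at 0.1% DMSO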
H69AR growth 86K: growth inhibitors of human H69AR lung tumor cells. H69AR lung tumor viability, ATP luminescence, 72 h; active compounds read low. viability, % at 10 µM. 85,000 tested, 6% active;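 active means viability at or below 40%; inactive means viability above 40%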;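 further: multidrug resistant small cell line overexpressing MRP-1 efflux transporter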
Large screens that a line does not name were inactive. The sample as a whole holds a higher share of hits than the screen did.

COc1ccc(C(=O)NC(C(=O)NCC(=O)Nc2c(C)cccc2C)C(C)C)cc1 (stereo not drawn)	none (no result: HUVEC prolif 384, Fibroblast inh, H69AR growth 86K)
COc1cc(/C=C2/C(=N)N3C=CSC3=NC2=O)ccc1OCCCOc1cc(C)ccc1C	HUVEC prolif 384 15, H69AR growth 86K 19
CN1C/C(=C/c2ccsc2)C(=O)/C(=C/c2ccsc2)C1	HCT116 bCat-KO 3.5, PTEN del growth 3.1 (no result: HUVEC prolif 384, Fibroblast inh, H69AR growth 86K)
CCOC(=O)C1=C(Nc2ccccc2)CC(C)(O)C(C(=O)OCC)C1c1ccc(Cl)cc1 (stereo not drawn)	none (no result: HUVEC prolif 384, Fibroblast inh, H69AR growth 86K)
CC(=O)CCN1CCOCC1	H69AR growth 86K 29 (no result: PTEN del growth)
CC(C)(C)NC(=O)/C(=C\C=C\c1ccccc1)NC(=O)c1ccc([N+](=O)[O-])cc1	none (no result: HUVEC prolif 384, Fibroblast inh, H69AR growth 86K)
CCOC(=O)Cc1csc(NC(=O)CCN2C(=O)c3ccccc3C2=O)n1	none (no result: PTEN del growth)
COc1ccccc1OCC(=O)Nc1nonc1NC(=O)COc1ccccc1OC	none (no result: HUVEC prolif 384, Fibroblast inh, H69AR growth 86K)
COC(=O)c1ccc(NC(=O)C(=O)N2CCN(C(=S)NCCc3ccccc3)CC2)cc1	none (no result: HUVEC prolif 384, Fibroblast inh, H69AR growth 86K)
CCOC(=O)N1CCN(S(=O)(=O)c2ccc(C(=O)Nc3nnc(C4CC4)o3)cc2)CC1	none (no result: HUVEC prolif 384, Fibroblast inh, H69AR growth 86K)
CC(C)(C)c1cc(NC(=O)CCSc2nnc3ccccn23)cc(C(C)(C)C)c1	Fibroblast inh 46.2
O=C(O)CSc1nc(-c2ccccc2)nc2c1oc1ccccc12	none
Cc1nn(C(C)C(=O)NNC(=S)Nc2ccc(Cl)cc2)c(C)c1[N+](=O)[O-] (stereo not drawn)	none (no result: HUVEC prolif 384, Fibroblast inh, H69AR growth 86K)
COc1ccc(Cc2nc(C(=O)Nc3ccc(Cl)cc3)cs2)cc1	HUVEC prolif 384 21
Cc1ccc(Nc2nc(Nc3ccc(C)cc3)nc(SC3=NCCS3)n2)cc1	HCT116 bCat-KO 4.2, PTEN del growth 3.5, H69AR growth 86K 11
CSc1nc2nccc(-c3ccc(Cl)cc3)n2n1	none
CC(C)Sc1nc(-c2cccs2)nc2c1c(=O)n(C)c(=O)n2C	H69AR growth 86K 19 (no result: HCT116 bCat-KO, PTEN del growth)
Cc1ccc(C(=O)N/C(=C/c2ccc(F)cc2)C(=O)NCc2ccncc2)cc1	none (no result: HUVEC prolif 384, Fibroblast inh, H69AR growth 86K)
O=C(OCC(=O)N(C1CCCCC1)C1CCCCC1)c1cnccn1	H69AR growth 86K 1.2
O=C(OCC(=O)N1CCN(c2ccccc2)CC1)C1=COCCO1	H69AR growth 86K 34
O=C(COC(=O)c1c2c(nc3ccccc13)CCCCC2)c1ccc(Cl)s1	none (no result: HUVEC prolif 384, Fibroblast inh, H69AR growth 86K)
O=C(CSC1=NCCN1)NC12CC3CC(CC(C3)C1)C2	H69AR growth 86K 16
COc1ccccc1N=c1scc(-c2ccc3c(c2)NC(=O)CO3)n1CC1CCCO1 (stereo not drawn)	none
CCOC(=O)c1c2c(n(C)c1C)C(=O)C(=O)c1ccc(Br)cc1-2	HUVEC prolif 384 3.3, Fibroblast inh 3.0, H69AR growth 86K 1.6 (no result: HCT116 bCat-KO, PTEN del growth)
CCOCCOC(=O)c1[nH]c2c(c1C)C(=O)CC(c1ccc(N(C)C)cc1)C2 (stereo not drawn)	none (no result: HUVEC prolif 384, Fibroblast inh, H69AR growth 86K)
Cc1onc(-c2c(F)cccc2Cl)c1C(=O)Nc1cccc2nsnc12	none
COc1ccccc1C(=O)N1CCCC(c2nc(-c3cc(OC)c(OC)c(OC)c3)no2)C1 (stereo not drawn)	none
CCOc1cc2[nH]c(=O)n(CCc3ccc(OC)c(OC)c3)c(=O)c2cc1OCC	H69AR growth 86K 36
O=C1C=C(NNC(=O)c2ccccc2Br)CCC1	none (no result: HUVEC prolif 384, Fibroblast inh, H69AR growth 86K)
Cc1cc(C(=O)N/N=C/c2ccc(Cl)c([N+](=O)[O-])c2)c(C)n1-c1ccc(F)cc1	HCT116 bCat-KO 3.1, PTEN del growth 2.5 (no result: HUVEC prolif 384, Fibroblast inh, H69AR growth 86K)
CCCCSc1nc(NCc2ccco2)c2c3c(sc2n1)COC(C)(C)C3	none
CCOC(=O)N1CCN(S(=O)(=O)c2ccc(C(=O)Nc3nc4ccccc4s3)cc2)CC1	H69AR growth 86K 13
C=CCOC(=O)c1[nH]c2c(c1C)C(=O)CC(c1ccco1)C2 (stereo not drawn)	H69AR growth 86K 30.0
O=C(CCCCn1c(=O)c2ccccc2n(Cc2ccc(Cl)cc2)c1=O)NCc1ccco1	H69AR growth 86K 16
Cc1sc2nc(CN3CCOCC3)nc(NCCc3ccccc3)c2c1C	H69AR growth 86K 30.5
C=CCc1cccc(/C=N/NC(=O)CCC(=O)Nc2ccc(F)cc2)c1O	none (no result: HUVEC prolif 384, Fibroblast inh, H69AR growth 86K)
CCC(=O)N=c1sc2cc(F)cc(F)c2n1C	none (no result: HCT116 bCat-KO, PTEN del growth)
COC(=O)c1ccc(Cl)c(NC(C)=O)c1	none (no result: HUVEC prolif 384, Fibroblast inh, H69AR growth 86K)
N#CC1=C(N)SC(N)=C(C#N)C1CCC1CCCCC1	none
Cc1ccc(S(=O)(=O)/N=C(\Sc2ccccc2)c2ccccc2)cc1	none
COc1ccc(Cl)cc1NC(=O)CN1CCC(n2nnc3ccccc32)CC1	none
Cc1cc(/C=N/n2cnnc2)c(C)n1-c1ccc(OCc2ccc(Cl)cc2)cc1	HCT116 bCat-KO 5.3, H69AR growth 86K 5.8
Cc1cc2cc(CN(Cc3ccc4c(c3)OCO4)Cc3nnnn3C3CCCC3)c(=O)[nH]c2cc1C	none
O=C(Nc1ccccc1Cl)c1ccc(COc2ccc3c(c2)CCC3)cc1	none (no result: HUVEC prolif 384, Fibroblast inh, H69AR growth 86K)
O=S(=O)(CCOc1ccccc1)c1nc2ccccc2[nH]1	H69AR growth 86K 0.3
Clc1ccc(OCc2nnc(SCCN3CCCCC3)n2Cc2ccco2)cc1	H69AR growth 86K 15
COc1cc(/C=C2/C(=N)N3C=CSC3=NC2=O)ccc1OCCCOc1ccccc1C	HUVEC prolif 384 15, H69AR growth 86K 6.1
Cn1c2ccccc2c(=O)c2c(=O)n(C3CCCCCC3)c(C3CCCCC3)nc21	HCT116 bCat-KO 5.2, PTEN del growth 2.5 (no result: HUVEC prolif 384, Fibroblast inh, H69AR growth 86K)
Brc1ccc2ncc(Br)cc2c1	none (no result: HUVEC prolif 384, Fibroblast inh, H69AR growth 86K)
CC(C)CNC(=O)c1cccc(NC(=O)c2ccc(NC(=O)c3ccco3)cc2)c1	H69AR growth 86K 28
Clc1ccc(-n2nnnc2Sc2ncnc3sccc23)cc1	HUVEC prolif 384 4.6, Fibroblast inh 48, H69AR growth 86K 2.0 (no result: HCT116 bCat-KO, PTEN del growth)
CC(C)Oc1ccccc1C1CC(=O)Nc2cc3c(cc21)OCO3 (stereo not drawn)	H69AR growth 86K 19.9
